Test results reported in ChEMBL document CHEMBL3272047, “3-N-Substituted aminomethyl derivatives of rifamycin SV. A convenient method of synthesis, cyclization of certain derivatives, and anticellular and antiviral activities of several derivatives” (J Med Chem, 1977).

Tests used:
[1] = system: Moloney murine sarcoma virus; assay: Antiviral activity against Moloney murine sarcoma virus infected in mouse 3T3-FL cells assessed as inhibition of cellular focal transformation at highest nontoxic concentration after 5 days by microscopic analysis relative to control; type: functional
In short: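 3T3FL cells seeded 1×10^5/dish in McCoy's 5A with 10% fetal calf serum, incubated overnight, primed with 25 µg/mL DEAE-dextran 20 min at room temperature, infected with ~100 FFU Moloney MSV (1 h adsorption, 37 °C); drug medium (0.25% Me2SO final) added, 5 days 37 °C without medium change; foci counted microscopically versus parallel control cultures.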

[2] = Cytotoxicity against mouse 3T3-FL cells after 24 to 120 hrs; type: cell-based; conditions: read-out: MNTD>75
In short: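 Uninfected 3T3 cells exposed to drug (0.25% Me2SO final, matched controls); triplicate plates counted at 24, 48, 96 and 120 h to build growth curves. Highest nontoxic level defined as logarithmic growth rate ≥75% of untreated and total growth after 5 days ≥75% of control.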

Compound	inhibition (INH) [1] [%]	MNTC [2] [nM]
CNCc1c2c(O)c3c(O)c(C)c4c(c3c1O)C(=O)[C@@](C)(O/C=C/[C@H](OC)[C@@H](C)[C@@H](OC(C)=O)[C@H](C)[C@H](O)[C@H](C)[C@@H](O)[C@@H](C)/C=C/C=C(/C)C(=O)N2)O4	14	1400
CCCNCc1c2c(O)c3c(O)c(C)c4c(c3c1O)C(=O)[C@@](C)(O/C=C/[C@H](OC)[C@@H](C)[C@@H](OC(C)=O)[C@H](C)[C@H](O)[C@H](C)[C@@H](O)[C@@H](C)/C=C/C=C(/C)C(=O)N2)O4	10	1300
CO[C@H]1/C=C/O[C@@]2(C)Oc3c(C)c(O)c4c(O)c(c(CN)c(O)c4c3C2=O)NC(=O)/C(C)=C\C=C\[C@H](C)[C@H](O)[C@@H](C)[C@@H](O)[C@@H](C)[C@H](OC(C)=O)[C@@H]1C	0	1400
CO[C@H]1/C=C/O[C@@]2(C)Oc3c(C)c(O)c4c(O)c5c(c(O)c4c3C2=O)CN(C)C(=N5)/C(C)=C\C=C\[C@H](C)[C@H](O)[C@@H](C)[C@@H](O)[C@@H](C)[C@H](OC(C)=O)[C@@H]1C	0	1400
CO[C@H]1/C=C/O[C@@]2(C)Oc3c(C)c(O)c4c(O)c5c(c(O)c4c3C2=O)CNC(=N5)/C(C)=C\C=C\[C@H](C)[C@H](O)[C@@H](C)[C@@H](O)[C@@H](C)[C@H](OC(C)=O)[C@@H]1C	26	1400
